In ChEMBL document CHEMBL3994624, “Antimalarial Pyrido[1,2-a]benzimidazoles: Lead Optimization, Parasite Life Cycle Stage Profile, Mechanistic Evaluation, Killing Kinetics, and in Vivo Oral Efficacy in a Mouse Model” (J Med Chem, 2017):
In brackets after ≈: the same amount, converted by molar mass. Activity calls are given as the source filed them. The rule behind the calls is not given here.

Key:
Ferriprotoporphyrin IX [1] = experiment: Inhibition of beta hematin formation in water/NP40/DMSO solution after 5 hrs
CHO = experiment: Cytotoxicity against CHO cells after by MTT assay; format: cell-based; conditions: Cricetulus griseus
[2] = Selectivity index, ratio of IC50 for CHO cells to IC50 for chloroquine-sensitive Plasmodium falciparum NF54; format: toxicity; conditions: hamster, read-out: Ratio IC50
Procedure, shortened: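 Selectivity index = IC50 CHO / IC50 PfNF54.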

[3] = Kinetic solubility of the compound in FaSSIF at pH 6.5 after 2 hrs by shake flask method; format: physicochemical; conditions: read-out: Kinetic_solubility
[4] = Metabolic stability in Balb/c mouse liver microsomes assessed as compound remaining at 1 uM in presence of NADPH after 30 mins by LC-MS/MS analysis; format: ADME, microsome; conditions: read-out: Stability
Procedure, shortened: (§1)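 Mouse and human liver microsomes; % compound remaining after 30 min.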

[5] = Metabolic stability in human liver microsomes assessed as compound remaining at 1 uM in presence of NADPH after 30 mins by LC-MS/MS analysis; format: ADME, microsome; conditions: read-out: Stability; procedure, shortened: as §1
Plasmodium falciparum [6] = experiment: Anti-plasmodial activity against chloroquine-sensitive Plasmodium falciparum NF54 late 4/5 stage gametocytes after 48 hrs by luciferin-luciferase reaction based bioluminescence assay; format: functional; conditions: NF54, 48 h
Plasmodium falciparum [7] = experiment: Ratio of IC50 for chloroquine-sensitive Plasmodium falciparum NF54 early 2/3 stage gametocytes to IC50 for chloroquine-sensitive Plasmodium falciparum NF54 late 4/5 stage gametocytes; format: functional
Procedure, shortened: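 Early (stage II/III) and late (stage IV/V) gametocytes tested in parallel luciferase reporter assays; stage preference = EG IC50/LG IC50.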

Huh-7 = experiment: Cytotoxicity against human HuH7 cells at 1 to 10 uM after 48 hrs by Alamarblue assay; format: cell-based; conditions: huh-7, 48 h
Plasmodium falciparum [8] = experiment: Ratio of IC50 for chloroquine-sensitive Plasmodium falciparum NF54 after 24 hrs to IC50 for chloroquine-sensitive Plasmodium falciparum NF54 after 72 hrs; format: functional
Plasmodium berghei [9] = experiment: Antimalarial activity against GFP-fused Plasmodium berghei ANKA liver stage infected in HuH7 cells pretreated for 1 hr followed by parasite infection after 48 hrs by luciferase reporter gene assay; format: functional, cell-based; conditions: Huh-7
Plasmodium falciparum [10] = experiment: Anti-plasmodial activity against multidrug resistant Plasmodium falciparum K1 by [3H]-hypoxanthine incorporation assay; format: functional
Procedure, shortened: (§2)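 P. falciparum asexual blood-stage growth inhibition by [3H]hypoxanthine incorporation; chloroquine and artesunate run as reference drugs in every experiment; IC50 given as mean of ≥2 independent experiments.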

Plasmodium falciparum [11] = experiment: Anti-plasmodial activity against chloroquine-sensitive Plasmodium falciparum NF54 by [3H]-hypoxanthine incorporation assay; format: functional; procedure, shortened: as §2
Plasmodium falciparum [12] = experiment: Anti-plasmodial activity against chloroquine-sensitive Plasmodium falciparum NF54 late 4/5 stage gametocytes assessed as reduction in ATP levels after 24 hrs by BacTiter-Glo reagent based bioluminescence assay; format: functional; conditions: NF54, 24 h
Plasmodium berghei [13] = experiment: Antimalarial activity against GFP-fused Plasmodium berghei ANKA infected in mouse assessed as reduction in parasitemia at 50 mg/kg, po administered once daily for 4 days by flow cytometry relative to control; format: functional; set-up: scale not given: the % may be the effect or the level left
Procedure, shortened: (§3)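 P. berghei-infected mice, 3 per group. Compound formulated in 90/10 Tween80/ethanol (v/v), diluted 10-fold with water, given orally once daily at 4, 24, 48 and 72 h post-infection. Outcomes: % parasitemia reduction versus untreated control, mean survival days, and cured/infected. Mice with <40% reduction euthanized on day 4.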

Plasmodium berghei [14] = experiment: Antimalarial activity against GFP-fused Plasmodium berghei ANKA infected in mouse assessed as mouse mean survival days at 50 mg/kg, po administered once daily for 4 days; format: functional
Procedure, shortened: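 P. berghei-infected mice (n=3 per dose) dosed orally once daily on 4 consecutive days at 4, 24, 48 and 72 h after infection; compound in 90/10 Tween80/ethanol (v/v) diluted 10-fold with water. Read-outs were % parasitemia reduction, mean survival time in days and cure; mice with <40% parasitemia reduction euthanized on day 4.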

Plasmodium berghei [15] = experiment: Antimalarial activity against GFP-fused Plasmodium berghei ANKA infected in mouse assessed as protection against parasitemia at 50 mg/kg, po administered once daily for 4 days measured 30 days post infection by light microscopy; format: functional, organism-based; procedure, shortened: as §3
Ferriprotoporphyrin IX [16] = experiment: Inhibition of beta hematin formation in ring stage of chloroquine-sensitive Plasmodium falciparum NF54 assessed as decrease in haemozoin level after 36 hrs by UV-vis spectra analysis
Procedure, shortened: (§4)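 Synchronized ring-stage parasites treated with increasing drug concentrations, then cellular fractionation. Free haem and haemozoin quantified as iron (fg/cell) and compared with untreated control; significance by p-values; parasite survival overlaid.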

Ferriprotoporphyrin IX [17] = experiment: Inhibition of beta hematin formation in ring stage of chloroquine-sensitive Plasmodium falciparum NF54 assessed as increase in free heme level after 36 hrs by UV-vis spectra analysis; procedure, shortened: as §4
Plasmodium berghei [18] = experiment: Antimalarial activity against GFP-fused Plasmodium berghei ANKA liver stage infected in HuH7 cells pretreated for 1 hr followed by parasite infection at 1 uM after 48 hrs by luciferase reporter gene assay; format: functional, cell-based

| SMILES | IC50 (Ferriprotoporphyrin IX [1]) [nM] | IC50 (CHO) [nM] | selectivity ratio [2] | solubility kinetic at 2 h [3] [µM] | remaining at 0.5 h, 1 µM [4] [%] | remaining at 0.5 h, 1 µM [5] [%] | IC50 (Plasmodium falciparum [6]) [nM] | Ratio IC50 (Plasmodium falciparum [7]) | Activity (Huh-7) | Ratio IC50 (Plasmodium falciparum [8]) | IC50 (Plasmodium berghei [9]) [nM] | IC50 (Plasmodium falciparum [10]) [nM] | IC50 (Plasmodium falciparum [11]) [nM] | IC50 (Plasmodium falciparum [12]) [nM] | Activity (Plasmodium berghei [13]) [%] | MSD (Plasmodium berghei [14]) [days] | Activity (Plasmodium berghei [15]) | inhibition (Ferriprotoporphyrin IX [16]) | inhibition (Ferriprotoporphyrin IX [17]) | Activity (Plasmodium berghei [18]) |
| --- | --- | --- | --- | --- | --- | --- | --- | --- | --- | --- | --- | --- | --- | --- | --- | --- | --- | --- | --- | --- |
| CCNCCNc1cc(-c2ccc(C(F)(F)F)cc2)c(C#N)c2nc3ccccc3n12 | < 45000 | 1560 | 13 | < 5 | 97 | 84 | 620 | 2.4 | Non-Toxic | <1.5 | – | – | – | – | – | – | – | – | – | – |
| COc1cc(NC(C)CCCN)c2ncccc2c1 (configuration not stated) [PRIMAQUINE] | – | – | – | – | – | – | – | – | – | – | 8420 | – | – | – | – | – | – | – | – | – |
| N#Cc1c(-c2ccc(C(F)(F)F)cc2)cc(NCCn2ccnc2)n2c1nc1ccccc12 | < 45000 | 10500 | 27 | – | – | – | – | 1.1 | Non-Toxic | 1.5 - 2 | – | 790 | 390 | 1020 | – | – | – | – | – | – |
| N#Cc1c(-c2ccc(C(F)(F)F)cc2)cc(NCCN2CCC(O)C2)n2c1nc1ccccc12 (configuration not stated) | – | 6120 | 153 | < 5 | 51 | – | – | – | – | 18 | – | 30 | 40 | – | – | – | – | – | – | – |
| O=C1C(O)=C([C@H]2CC[C@H](c3ccc(Cl)cc3)CC2)C(=O)c2ccccc21 [ATOVAQUONE] | – | – | – | – | – | – | – | – | – | – | 1 | – | – | – | – | – | – | – | – | – |
| CCNCCNc1cc(-c2ccc(C#N)cc2)c(C#N)c2nc3ccccc3n12 | – | 3900 | 23 | – | – | – | – | 1.3 | Non-Toxic | – | – | 200 | 170 | 2660 | – | – | – | – | – | – |
| CCNCCNc1cc(-c2ccc(C(F)(F)F)cc2)c(C#N)c2nc3cccc(Cl)c3n12 | – | 1630 | 5 | 10 (≈ 4.58 µg/mL) | 93 | 89 | – | – | – | – | – | 260 | 140 | – | 85 | 7 | inactive | – | – | – |
| CCNCCNc1cc(-c2ccc(Cl)c(Cl)c2)c(C#N)c2nc3ccccc3n12 | < 45000 | 1550 | 14 | – | 65 | 60 | – | 1.2 | Non-Toxic | – | – | 120 | 110 | 590 | – | – | – | Dose-dependent effect | Dose-dependent effect | – |
| CCc1nc(N)nc(N)c1-c1ccc(Cl)cc1 [PYRIMETHAMINE] | – | – | – | – | – | – | – | – | – | 6 | – | – | – | – | – | – | – | – | – | – |
| CCNCCNc1cc(-c2cccc(F)c2)c(C#N)c2nc3ccccc3n12 | – | 5180 | 13 | 25 (≈ 9.34 µg/mL) | 100 | 89 | – | 1.2 | Non-Toxic | <1.5 | – | 1000 | 380 | 3630 | 61 | 24 | – | – | – | – |
| CN1CCC(Nc2cc(-c3ccc(C(F)(F)F)cc3)c(C#N)c3nc4ccccc4n23)CC1 | – | 5980 | 14 | < 5 | 63 | 75 | – | – | – | <1.5 | – | 1000 | 440 | – | – | – | – | – | – | – |
| CCNCCNc1cc(-c2ccc(C(F)(F)F)cc2)c(C#N)c2nc3cc(Cl)ccc3n12 | < 45000 | 8710 | 362 | – | 75 | 87 | 820 | 1.1 | Non-Toxic | 1.5 - 2 | – | 30 | 30 | – | – | – | – | – | – | – |
| CCNCCNc1c(C)c(-c2ccc(C(F)(F)F)cc2)c(C#N)c2nc3ccccc3n12 | – | – | – | < 5 | 80 | 85 | – | 0.8 | Non-Toxic | – | 2850 | – | 1280 | 2570 | – | – | – | – | – | Active |
| CCN(CC)CCCC(C)Nc1cc(-c2ccc(C(F)(F)F)cc2)c(C#N)c2nc3ccccc3n12 (configuration not stated) | – | 2910 | 4 | 85 (≈ 42 µg/mL) | 32 | 53 | – | 0.7 | Non-Toxic | <1.5 | – | 400 | 690 | 3020 | – | – | – | – | – | – |
| CCNCCNc1cc(C2CCCC2)c(C#N)c2nc3ccccc3n12 | – | 3770 | 5 | – | – | – | – | 1.7 | Non-Toxic | – | – | 820 | 830 | 670 | – | – | – | – | – | – |
| CCNCCNc1cc(C2CCCCC2)c(C#N)c2nc3ccccc3n12 | – | 3190 | 7 | 10 (≈ 3.61 µg/mL) | 42 | – | – | 3.3 | Non-Toxic | – | – | 670 | 470 | 460 | – | – | – | – | – | – |
| N#Cc1c(-c2ccc(C(F)(F)F)cc2)cc(NC2CCNCC2)n2c1nc1ccccc12 | – | 16500 | 46 | – | 65 | 99 | – | 1.6 | Non-Toxic | – | 3310 | 820 | 360 | 1160 | – | – | – | – | – | Active |
